# Data: ChEMBL document CHEMBL2311276, “Synthesis of amidine and bis amidine derivatives and their evaluation for anti-inflammatory and anticancer activity” (Eur J Med Chem, 2013)
# How the values were obtained:
# [1] = system: HCT-15; test: Cytotoxicity against human HCT15 cells assessed as growth inhibition at 1 x 10 '-5 M after 24 hrs by MTT assay; assay type: functional; details: HCT-15, 24 h, read-out: GI
# Method in brief: (§1)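 MTT screen at a single concentration of 1 × 10⁻⁵ M, 24 h exposure. Seeding was 5 × 10³ cells/well in RPMI-1640 with 2 mM glutamine. Vehicle was 0.1% final DMSO. MTT was added for 4 h at 37 °C, formazan dissolved in DMSO/glycine buffer (pH 10.5), and A570 read. Percent growth inhibition was calculated against vehicle-treated cells; triplicate, mean of three independent experiments.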
# [2] = system: Rattus norvegicus; test: Antiinflammatory activity in Charles Foster albino rat assessed as inhibition of carrageenan-induced paw edema at 50 mg/kg, po administered 30 mins before carrageenan challenge measured after 1 to 3 hrs by plethysmometer analysis; assay type: functional
# Method in brief: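 Rats of both sexes (120–160 g; pregnant females excluded), five per group, were dosed orally at 50 mg/kg. After 30 min, 0.20 mL of freshly prepared 1% carrageenan in 0.9% NaCl was injected into the plantar aponeurosis of the hind paw. Paw volume was read by water plethysmometer before and 1–3 h later. Percent inhibition was taken against a carrageenan-only control group of five rats.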
# [3] = system: T47D; test: Cytotoxicity against human T47D cells assessed as growth inhibition at 1 x 10 '-5 M after 24 hrs by MTT assay; assay type: functional; details: read-out: GI; method in brief: as §1
# [4] = system: HepG2; test: Cytotoxicity against human HepG2 cells assessed as growth inhibition at 1 x 10 '-5 M after 24 hrs by MTT assay; assay type: functional; details: HepG2, 24 h, read-out: GI; method in brief: as §1
# [5] = system: NCI-H522; test: Cytotoxicity against human NCI-H522 cells assessed as growth inhibition at 1 x 10 '-5 M after 24 hrs by MTT assay; assay type: functional; details: NCI-H522, 24 h, read-out: GI; method in brief: as §1
# [6] = system: PA-1; test: Cytotoxicity against human PA1 cells assessed as growth inhibition at 1 x 10 '-5 M after 24 hrs by MTT assay; assay type: functional; details: PA-1, 24 h, read-out: GI; method in brief: as §1
# [7] = system: COS-1; test: Cytotoxicity against african green monkey COS1 cells after 24 hrs by MTT assay; assay type: cell-based; details: Chlorocebus aethiops, COS-1, 24 h
# [8] = system: NCI-H522; test: Cytotoxicity against human NCI-H522 cells after 24 hrs by MTT assay; assay type: functional, cell-based; details: NCI-H522, 24 h
# Method in brief: (§2)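 Cell lines came from NCCS Pune and were grown in RPMI-1640 with 2 mM glutamine, pH 7.4. Cells were seeded at 5 × 10³ per well and exposed to serial dilutions in DMSO for 24 h, with 0.1% final DMSO as vehicle control. MTT (5 mg/ml) was added for 4 h at 37 °C. Formazan was dissolved in DMSO plus Sorensen glycine buffer (pH 10.5) and read at 570 nm. IC50 came from % inhibition versus vehicle; triplicate, mean ± SD of three experiments.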
# [9] = system: HepG2; test: Cytotoxicity against human HepG2 cells after 24 hrs by MTT assay; assay type: functional, cell-based; details: HepG2, 24 h; method in brief: as §2
# [10] = system: T47D; test: Cytotoxicity against human T47D cells after 24 hrs by MTT assay; assay type: functional, cell-based; method in brief: as §2
# [11] = system: HCT-15; test: Cytotoxicity against human HCT15 cells after 24 hrs by MTT assay; assay type: functional, cell-based; details: HCT-15, 24 h; method in brief: as §2
# [12] = system: PA-1; test: Cytotoxicity against human PA1 cells after 24 hrs by MTT assay; assay type: functional, cell-based; details: PA-1, 24 h; method in brief: as §2
compound,measurement,setting,value
N=C(Nc1ccc(-c2ccc(NC(=N)c3ccccn3)cc2)cc1)c1ccccn1,inhibition of growth at 10 µM,[1],16%
same,inhibition in vivo at 50 mg/kg,[2],26%
same,inhibition of growth at 10 µM,[3],2%
same,inhibition of growth at 10 µM,[4],23%
same,inhibition of growth at 10 µM,[5],32%
same,inhibition of growth at 10 µM,[6],37%
N=C(Nc1ccc(-c2ccc(NC(=N)c3ccncc3)cc2)cc1)c1ccncc1,inhibition of growth at 10 µM,[1],3%
same,inhibition in vivo at 50 mg/kg,[2],15%
same,inhibition of growth at 10 µM,[3],12%
same,IC50,[7],50 µM
same,IC50,[8],13.4 µM
same,IC50,[9],11.9 µM
same,IC50,[10],34.1 µM
same,IC50,[11],124 µM
same,inhibition of growth at 10 µM,[4],48%
same,inhibition of growth at 10 µM,[5],36%
same,inhibition of growth at 10 µM,[6],7%
same,IC50,[12],42.5 µM
N=C(NCCN1CCOCC1)c1cnccn1,inhibition of growth at 10 µM,[1],6%
same,inhibition in vivo at 50 mg/kg,[2],15%
same,inhibition of growth at 10 µM,[3],13%
same,IC50,[7],173 µM
same,IC50,[8],18.2 µM
same,IC50,[9],9.4 µM
same,IC50,[10],55.4 µM
same,IC50,[11],78.3 µM
same,inhibition of growth at 10 µM,[4],52%
same,inhibition of growth at 10 µM,[5],35%
same,inhibition of growth at 10 µM,[6],51%
same,IC50,[12],13.6 µM
N=C(NCc1cccnc1)c1ccccn1,inhibition of growth at 10 µM,[1],23%
same,inhibition in vivo at 50 mg/kg,[2],10%
same,inhibition of growth at 10 µM,[3],23%
same,inhibition of growth at 10 µM,[4],42%
same,inhibition of growth at 10 µM,[5],9%
same,inhibition of growth at 10 µM,[6],36%
N=C(NCc1cccnc1)c1ccncc1,inhibition of growth at 10 µM,[1],22%
same,inhibition in vivo at 50 mg/kg,[2],0%
same,inhibition of growth at 10 µM,[3],22%
same,inhibition of growth at 10 µM,[4],20%
same,inhibition of growth at 10 µM,[5],7%
same,inhibition of growth at 10 µM,[6],21%
N=C(NCc1cccnc1)c1cnccn1,inhibition of growth at 10 µM,[1],3%
same,inhibition in vivo at 50 mg/kg,[2],18%
same,inhibition of growth at 10 µM,[3],23%
same,inhibition of growth at 10 µM,[4],26%
same,inhibition of growth at 10 µM,[5],11%
same,inhibition of growth at 10 µM,[6],23%
N=C(NCCN1CCNCC1)c1ccccn1,inhibition of growth at 10 µM,[1],24%
same,inhibition in vivo at 50 mg/kg,[2],11%
same,inhibition of growth at 10 µM,[3],14%
same,inhibition of growth at 10 µM,[4],27%
same,inhibition of growth at 10 µM,[5],8%
same,inhibition of growth at 10 µM,[6],40%
N=C(NCCN1CCNCC1)c1ccncc1,inhibition of growth at 10 µM,[1],13%
same,inhibition in vivo at 50 mg/kg,[2],0%
same,inhibition of growth at 10 µM,[3],6%
same,IC50,[7],147 µM
same,IC50,[8],35.3 µM
same,IC50,[9],191 µM
same,IC50,[10],184 µM
same,IC50,[11],35.4 µM
same,inhibition of growth at 10 µM,[4],10%
same,inhibition of growth at 10 µM,[5],17%
same,inhibition of growth at 10 µM,[6],46%
same,IC50,[12],19.3 µM
N=C(NCCN1CCNCC1)c1cnccn1,inhibition of growth at 10 µM,[1],28%
same,inhibition in vivo at 50 mg/kg,[2],20%
same,inhibition of growth at 10 µM,[3],22%
same,inhibition of growth at 10 µM,[4],23%
same,inhibition of growth at 10 µM,[5],9%
same,inhibition of growth at 10 µM,[6],36%
N=C(NCCCCNC(=N)c1ccccn1)c1ccccn1,inhibition of growth at 10 µM,[1],5%
same,inhibition in vivo at 50 mg/kg,[2],14%
same,inhibition of growth at 10 µM,[3],29%
same,inhibition of growth at 10 µM,[4],26%
same,inhibition of growth at 10 µM,[5],38%
same,inhibition of growth at 10 µM,[6],27%
N=C(NCCCCNC(=N)c1ccncc1)c1ccncc1,inhibition of growth at 10 µM,[1],5%
same,inhibition in vivo at 50 mg/kg,[2],15%
same,inhibition of growth at 10 µM,[3],27%
same,IC50,[7],246 µM
same,IC50,[8],36.6 µM
same,IC50,[9],11.2 µM
same,IC50,[10],43 µM
same,IC50,[11],87.8 µM
same,inhibition of growth at 10 µM,[4],50%
same,inhibition of growth at 10 µM,[5],20%
same,inhibition of growth at 10 µM,[6],10%
same,IC50,[12],49.2 µM
